# Rows were chosen to be rich in hits. Some 3.7% of all compounds tested hit in one or more screens of this group.
# Kir21 inh = blocks the mouse Kir2.1 inward-rectifier potassium channel | HEK293-Kir2.1, FluxOR thallium flux fluorescence; active compounds read low | AID 1672 | 310,000 tested, 0.85% active | B-score at 10 µM;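 active = fluorescence ratio B-score at or below minus 3 SD of library scores, with starting-brightness B-score within 2 SD, cut at about -4.2 in these data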;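 also: channel flux triggered by added potassium and thallium sulfate stimulus; B-score of peak minus minimum fluorescence over baseline after thallium stimulus; more negative B-score means stronger Kir2.1 block with less thallium influx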
# Target sequence (P35561 whole entry, looked up): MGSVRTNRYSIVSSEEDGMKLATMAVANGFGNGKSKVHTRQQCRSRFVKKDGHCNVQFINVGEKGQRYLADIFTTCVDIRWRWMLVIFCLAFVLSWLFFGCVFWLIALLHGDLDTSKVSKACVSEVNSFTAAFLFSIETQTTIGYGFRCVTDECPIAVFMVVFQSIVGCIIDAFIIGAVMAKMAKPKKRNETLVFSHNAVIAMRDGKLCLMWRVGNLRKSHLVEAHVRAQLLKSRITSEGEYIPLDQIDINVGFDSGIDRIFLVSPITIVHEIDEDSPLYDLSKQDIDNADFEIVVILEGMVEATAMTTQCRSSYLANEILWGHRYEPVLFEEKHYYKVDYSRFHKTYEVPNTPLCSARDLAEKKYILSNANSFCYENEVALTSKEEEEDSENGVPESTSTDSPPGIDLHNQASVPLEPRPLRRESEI
# KCNQ1 inh = blocks the human KCNQ1 potassium channel; P51787; B-score at 10 µM; CHO-K1 KCNQ1, FluxOR thallium flux fluorescence; active compounds read high; 310,000 tested, 1.3% active; AID 2642;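 active = compounds whose thallium flux B-score, printed positive for inhibition, exceeds three library SD while starting fluorescence stays within three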;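 also: channel opened by potassium depolarization with thallium stimulus after 20 min compound exposure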
# KCNQ1 pot = potentiates or activates the human KCNQ1 potassium channel; P51787; CHO-K1 KCNQ1, thallium flux FluxOR fluorescence; active compounds read high; B-score at 10 µM; 310,000 tested, 0.35% active;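 active = fluorescence ratio B-score, a plate-corrected score, at least three library SD, with initial intensity B-score within 5 SD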
#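 assay system = CHO-K1 cells stably expressing KCNQ1 | medium = assay buffer, equal DMSO in all wells | timing = 37 °C overnight plating, 90-min dark dye load, 20-min compound pretreatment | measured by = kinetic FluxOR thallium fluorescence, 10-s 1-Hz baseline, 110-s post-stimulus read | measure = fluorescence change relative to baseline, converted to B score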
# hERG rescue = shields human hERG channel from block by proarrhythmic agents; activation (rescue from dofetilide block), less the hit threshold, % at 10 µM; 310,000 tested, 0.51% active; CHO-hERG, FluxOR thallium flux, dofetilide IC70 present;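 active = activation above the mean of controls blocked by dofetilide plus 5 SD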;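 also: thallium influx through hERG after potassium depolarization seen as dye fluorescence rise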
# KCNK3 block = human KCNK3 channel inhibition, primary screen; O14649; CHO-KCNK3 thallium flux, FluxOR fluorescence; active compounds read low; B-score at 10 µM; 340,000 tested, 0.84% active;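 active = B-score under library mean minus 4 SD, starting fluorescence ratio at most library mean plus 5 SD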;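 also: more negative B-score means stronger inhibition of thallium flux through KCNK3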
# KCNK9 block = blocks the human KCNK9 two-pore domain potassium channel; Q9NPC2; HEK293 KCNK9, FluxOR thallium flux fluorescence; active compounds read low; B-score at 10 µM; 310,000 tested, 1.2% active;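 active = ratio B-score over 3 SD below the library mean, with starting fluorescence within 5 SD of its mean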;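 also: negative B-score means less thallium flux so channel inhibition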
# KCNK9 block conf = human KCNK9 inhibitor confirmation; shares compounds with KCNK9 block; HEK293 KCNK9 cells, FluxOR thallium flux fluorescence; inhibition, % at 10 µM; 4,900 tested, 43% active; AID 492992;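 active = thallium signal inhibited by more than 5 SD of the compound-free buffer control wells, on both duplicate plates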;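 also: 0% = assay buffer control wells without compound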
# Kir2-1 spec = tests whether KCNK9 modulators also affect mouse Kir2.1 | Kir2.1 cells, FluxOR thallium flux fluorescence | inhibition, % at 10 µM | shares compounds with KCNK9 block | 4,900 tested, 4% active;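 active = thallium signal drop more than 5 SD beyond the mean of the no-compound control wells, seen in both duplicate plates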;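 also: signal is fluorescence rise after thallium addition divided by baseline fluorescence; plate controls were assay buffer only for no effect and full block by chlorpromazine control for full effect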
# KCNK9 uninduced = second check of KCNK9 modulator effects in non-induced HEK293 cells. FluxOR thallium flux. shares compounds with KCNK9 block. 4,900 tested, 40% active. inhibition, % at 10 µM;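 active = thallium signal drop beyond 5 SD of the untreated control mean, on both duplicate plates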;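 also: plate controls were buffer only IC0 wells for no effect and SID17386958 at its maximal inhibitory level for full effect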
# Starred values were filed as active, the others as inactive; i = inactive; . = no result given.
SMILES,Kir21 inh,KCNQ1 inh,KCNQ1 pot,hERG rescue,KCNK3 block,KCNK9 block,KCNK9 block conf,Kir2-1 spec,KCNK9 uninduced
COc1ccc(N2CCN(C(=O)NCc3ccc(OC)c(OC)c3)CC2)cc1,2.2,i,i,-8,i,i,.,.,.
O=C(OCc1ccccc1Cl)c1ccccc1C(=O)c1ccccc1,-1.6,i,i,-5,i,-8.7*,i,41%*,38%*
O=C(O)CCn1c(=S)n(CCC(=O)O)c2ccccc21,1.3,i,i,-5,i,i,.,.,.
Cc1cccc(NC(=O)CN2C(=O)COc3ccc(Cl)cc32)c1,-0.06,i,i,-8,i,i,.,.,.
COc1cc(CN2CCN(Cc3ccc(C(F)(F)F)cc3)CC2)cc(OC)c1OC,1.2,i,i,-5,i,i,i,i,i
COc1ccc(C(=O)Nc2cc(OCc3ccccc3)c(Cl)cc2Cl)cc1,0.34,i,i,-16,i,-16*,58%*,i,i
NC(=O)COC(=O)c1ccc(Cl)c(S(=O)(=O)N2CCN(c3ccc(F)cc3)CC2)c1,2.2,i,i,-20,i,i,.,.,.
FC(F)(F)c1ccccc1CN1CCCC(N2CCN(c3ccccc3)CC2)C1 (stereo not drawn),-0.11,i,i,-4,i,i,i,i,i
Cc1ccc(C(=O)N2CCCC(N3CCN(c4cccc(C(F)(F)F)c4)CC3)C2)s1 (stereo not drawn),1,i,i,-13,i,i,i,i,i
Cc1cccc(NC(=O)CCC(=O)Nc2nnc(C(F)(F)F)s2)c1,2,i,i,-4,i,i,.,.,.
Cn1ccnc1SCC(=O)NC1(C#N)CCCCC1,0.69,i,i,-12,i,i,.,.,.
COc1ccccc1N1CCN(CCCCN2C(=O)C3CCCCN3C2=O)CC1 (stereo not drawn),0.68,i,i,-3,i,i,.,.,.
Cc1cccc(C)c1NC(=O)CN(C)C(=O)C1=COCCO1,.,.,.,.,i,.,.,.,.
COC(=O)c1cn(C(=O)c2ccc(F)cc2)c2ccccc12,-2.9,i,i,0,i,i,.,.,.
COc1ccc(C(=O)NCCc2ccccc2)cc1OC,-0.51,i,i,-3,i,i,.,.,.
C=CCSc1nc(-c2ccc(OC)cc2)c(C#N)c(=O)n1CC=C,-1.2,i,i,-8,i,-8.7*,i,i,i
CC(C)CNC(=O)COC(=O)CCC(=O)c1cccs1,1.9,i,i,-4,i,i,.,.,.
Cc1cc(S(=O)(=O)N2CCN(Cc3ccccc3)CC2)c(C)s1,-2.1,i,i,-9,i,i,i,i,i
COC(=O)c1ccccc1NC(=O)C1CCCN(S(=O)(=O)c2ccccc2)C1 (stereo not drawn),-0.4,i,i,-9,i,i,i,i,i
COc1ccccc1NC(=O)Nc1nn(C)c2cccc(OC)c12,-0.3,i,i,-11,i,-11*,48%*,i,27%*
O=C(CN1CC(=O)Nc2ccccc21)NCCc1ccc(Cl)cc1Cl,-1.8,i,i,-5,i,i,.,.,.
CN(C)S(=O)(=O)c1ccc(N2CCCC2)c(C(=O)NCC2COc3ccccc3O2)c1 (stereo not drawn),0.58,i,i,-16,i,i,i,i,i

# Screens from PubChem BioAssay.
